Measurements: ChEMBL document CHEMBL2413079, “Synthesis of novel psoralen analogues and their in vitro antitumor activity” (2013)

Key:
Assay type in all cases: functional
MDA-MB-231 = experiment: Growth inhibition of human MDA-MB-231 cells after 48 hrs by MTS assay; conditions: MDA-MB-231, 48 h
Procedure, shortened: (§1)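 Cells grown in DMEM with 10% FBS (15% FBS for TCC-SUP) and 1% penicillin/streptomycin. DMSO stocks freshly diluted in medium; five concentrations tested over 48 h exposure. MTS reagent added for 2 h at 37 °C, 5% CO2, then absorbance read at 490 nm. Viability taken as % of control; GI50 from dose–response curve. Three independent cultures, 4 wells per concentration.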

TCC-SUP = experiment: Growth inhibition of human TCCSUP cells after 48 hrs by MTS assay; procedure, shortened: as §1
HeLa = experiment: Growth inhibition of human HeLa cells after 48 hrs by MTS assay; procedure, shortened: as §1

| Compound | GI50 (MDA-MB-231) [nM] | GI50 (TCC-SUP) [nM] | GI50 (HeLa) [nM] |
| --- | --- | --- | --- |
| O=c1ccc2c(ccc3c4ccccc4[nH]c23)o1 | 230 | 27 | 46 |
| CCOC(=O)c1cc2c(ccc3c4ccccc4[nH]c23)oc1=O | 413 | 30 | 37 |
| O=C(O)c1cc2c(ccc3c4ccccc4[nH]c23)oc1=O | 265 | 18 | 47 |
| Cc1cc(=O)oc2cc3[nH]c4ccccc4c3cc12 | 78 | 66 | 42 |
| Cc1cc(=O)oc2cc3c(cc12)oc1ccccc13 | 60 | 41 | 35 |
